For the experiment, the target named is T1, Non-lysosomal glucosylceramidase (Mus musculus) (UniProt Q69ZF3).
T1 sequence (whole entry): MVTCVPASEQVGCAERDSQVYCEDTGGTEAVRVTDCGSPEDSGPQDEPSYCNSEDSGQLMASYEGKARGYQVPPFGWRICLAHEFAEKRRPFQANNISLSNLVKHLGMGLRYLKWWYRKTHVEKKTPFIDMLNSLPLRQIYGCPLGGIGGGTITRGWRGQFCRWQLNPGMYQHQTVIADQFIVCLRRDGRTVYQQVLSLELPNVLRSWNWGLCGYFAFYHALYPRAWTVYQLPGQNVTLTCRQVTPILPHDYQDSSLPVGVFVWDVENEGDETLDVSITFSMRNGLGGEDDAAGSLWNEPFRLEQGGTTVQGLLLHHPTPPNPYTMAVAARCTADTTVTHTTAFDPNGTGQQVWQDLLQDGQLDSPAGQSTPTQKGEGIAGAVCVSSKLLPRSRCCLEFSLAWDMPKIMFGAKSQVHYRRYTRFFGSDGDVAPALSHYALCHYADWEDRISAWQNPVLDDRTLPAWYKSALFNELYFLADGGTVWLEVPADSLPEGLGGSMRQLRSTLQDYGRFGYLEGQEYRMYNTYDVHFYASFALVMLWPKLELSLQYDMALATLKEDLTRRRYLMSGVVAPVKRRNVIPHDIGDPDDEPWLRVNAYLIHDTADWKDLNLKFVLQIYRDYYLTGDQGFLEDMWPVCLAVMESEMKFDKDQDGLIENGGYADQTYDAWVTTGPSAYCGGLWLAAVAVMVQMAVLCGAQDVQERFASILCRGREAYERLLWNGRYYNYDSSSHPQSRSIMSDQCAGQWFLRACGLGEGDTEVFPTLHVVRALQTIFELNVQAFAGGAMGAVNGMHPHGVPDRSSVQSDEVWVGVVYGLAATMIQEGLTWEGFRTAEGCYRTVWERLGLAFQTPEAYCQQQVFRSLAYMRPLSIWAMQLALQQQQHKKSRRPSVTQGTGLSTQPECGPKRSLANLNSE
The experiment is described as follows: Inhibition of GBA2 activity in mouse tissue homogenate at 50 uM. The method in brief:
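Mouse tissue homogenates were used to separate nonlysosomal GBA2 from lysosomal GCase β-glucosidase activity. Compounds were screened at 50 and 5 μM with 3 mM substrate. Two independent experiments, each run in duplicate.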

The source made the active and inactive calls. No cut-off for these calls is given here.

Here are results for 1 compound from ChEMBL document CHEMBL2163314, “Potent aminocyclitol glucocerebrosidase inhibitors are subnanomolar pharmacological chaperones for treating gaucher disease” (J Med Chem, 2012).

Take `CCCCCCCCCN1C[C@H](O)[C@@H](O)[C@H](O)[C@H]1CO`: the inhibition result is “Active”.
